Test results as given in ChEMBL document CHEMBL1155830, “Asymmetric synthesis of 2,3-dihydro-2-arylquinazolin-4-ones: methodology and application to a potent fluorescent tubulin inhibitor with anticancer activity” (J Med Chem, 2008).

How the values were obtained:
[1] = Inhibition of tubulin polymerization
[2] = Displacement of [3H]colchicine from tubulin at 50 uM
HCT-116 = experiment: Antiproliferative activity against human HCT116 cells after 72 hrs; assay type: functional; settings: HCT-116, 72 h
Outline: (§1)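 HCT-116 cells were kept in McCoy's 5a with 1.5 mM L-glutamine and 5% FBS, and MDA-MB-435 cells in D-MEM with 1.5 mM L-glutamine and 5% FBS, both at 37 °C in humidified 5% CO2. Cells were seeded at 3200 per well, allowed to attach, and given vehicle or drug at 10 nM–3 µM (n = 8) for 72 h. Live cells were read by CellTiter 96 AQueous at 490 nm, and the 50% inhibitory value was taken from the dose–response curve.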

[3] = Displacement of [3H]colchicine from tubulin at 5 uM
MDA-MB-435 = experiment: Antiproliferative activity against human MDA-MB-435 cells after 72 hrs; assay type: functional; settings: MDA-MB-435, 72 h; outline: as §1

| IC50 [1] | inhibition [2] | GI50 (HCT-116) | inhibition [3] | GI50 (MDA-MB-435) | SMILES |
| --- | --- | --- | --- | --- | --- |
| 1700 nM | 51% | 300 nM | 17% | 100 nM | Cc1ccccc1-c1ccc(C2NC(=O)c3cc([N+](=O)[O-])ccc3N2)cc1 (racemic) |
|  |  |  |  | 4 nM | CC(=O)O[C@H]1C(=O)[C@@]2(C)[C@H]([C@H](OC(=O)c3ccccc3)[C@]3(O)C[C@H](OC(=O)[C@H](O)[C@@H](NC(=O)c4ccccc4)c4ccccc4)C(C)=C1C3(C)C)[C@]1(OC(C)=O)CO[C@@H]1C[C@@H]2O [PACLITAXEL] |

Second part, the compound before the results:

| SMILES | IC50 [1] | inhibition [2] | GI50 (HCT-116) | inhibition [3] | GI50 (MDA-MB-435) |
| --- | --- | --- | --- | --- | --- |
| Cc1ccccc1-c1ccc([C@@H]2NC(=O)c3cc([N+](=O)[O-])ccc3N2)cc1 | 1100 nM | 66% | 100 nM | 28% | 0.1 nM |
| COc1ccc(/C=C\c2cc(OC)c(OC)c(OC)c2)cc1O |  |  |  | 99% |  |
| Cc1ccccc1-c1ccc([C@H]2NC(=O)c3cc([N+](=O)[O-])ccc3N2)cc1 | 16000 nM | 5.5% | 930 nM | 2.1% | 1100 nM |
